Rows were chosen to be rich in hits. Some 1.7% of all compounds tested hit in one or more screens of this group.
STEP inh = STEP (human) phosphatase inhibition; P54829; recombinant STEP, OMFP fluorogenic substrate, fluorescence; inhibition, % at 20 µM; 0.25% of 360,000 active; AID 588621;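 active means inhibition at 20 µM, scaled per plate between control wells, above about 37%, limit read from the data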;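 further: 0% = DMSO with enzyme and substrate and 100% = substrate only without enzyme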
Target sequence (P54829 whole entry, looked up): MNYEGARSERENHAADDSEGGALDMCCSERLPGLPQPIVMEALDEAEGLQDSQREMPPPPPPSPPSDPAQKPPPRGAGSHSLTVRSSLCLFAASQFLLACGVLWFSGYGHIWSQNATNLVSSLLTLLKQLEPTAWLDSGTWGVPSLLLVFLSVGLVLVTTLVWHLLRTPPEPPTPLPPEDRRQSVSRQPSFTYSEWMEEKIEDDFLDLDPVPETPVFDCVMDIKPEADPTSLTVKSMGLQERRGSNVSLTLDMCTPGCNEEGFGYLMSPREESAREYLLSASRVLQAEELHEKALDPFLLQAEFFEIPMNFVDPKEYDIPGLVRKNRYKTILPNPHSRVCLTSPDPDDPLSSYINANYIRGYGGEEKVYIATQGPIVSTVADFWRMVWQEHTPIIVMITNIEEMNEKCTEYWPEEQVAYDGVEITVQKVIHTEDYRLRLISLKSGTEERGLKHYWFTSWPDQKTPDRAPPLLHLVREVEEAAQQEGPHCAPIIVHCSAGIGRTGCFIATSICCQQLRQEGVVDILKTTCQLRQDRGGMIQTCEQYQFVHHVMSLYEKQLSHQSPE
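Material: STEP (striatal-enriched tyrosine phosphatase) enzyme, cell-free; Compound dosing: 20 µM single dose in 1% DMSO; Technique: fluorescence read at 480 nm ex / 540 nm em; Times: reaction 20 min, ambient temperature; Medium: 50 mM Bis-Tris pH 6.0 with 2.5 mM DTT and 0.005% Tween 20; Also added: OMFP at 25 µM.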
Scp-1 inhibitor = Scp-1 (human) phosphatase inhibition; Q9GZU7; Recombinant Scp1, phosphopeptide, malachite green phosphate absorbance; inhibition, % at 20 µM; 0.88% of 340,000 active; AID 493091;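 active means inhibition above about 50% at 20 µM, limit read from the data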;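 further: plate controls were DMSO wells with enzyme for no effect and wells lacking enzyme for full effect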
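Assay system: SCP-1 catalytic fragment, aa 76-261 | Buffer or medium: Tris acetate buffer pH 5.5 with MgCl2 and Tween-20 | Compound: One concentration, 20 µM, with 1.0% DMSO | Also added: Phospho 17-mer peptide substrate | Signal: Absorbance at 630 nm | Incubation: 45 min enzyme reaction at room temperature | Measure: % inhibition of SCP-1 phosphate liberation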
LMPTP inh = LMPTP (human) inhibition; inhibition, % at 20 µM; AID 651560; P24666; 0.22% of 360,000 active; recombinant LMPTP-A, OMFP fluorogenic substrate, fluorescence intensity;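 active means compounds that cut the enzyme signal by at least half of the control window in the single-dose screen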;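 further: plate controls were DMSO wells with enzyme plus substrate for no effect and substrate without enzyme for full effect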
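Buffer or medium: Bis-Tris pH 6.0, DTT, detergent; Assay system: LMPTP-A enzyme; Quantity: 0.625 nM enzyme; Detection: endpoint fluorescence intensity; Times: 50 min dark incubation at room temperature; Controls: substrate-only low control, DMSO enzyme-plus-substrate high control; Doses: single 20 µM dose; Read-out: percent inhibition versus substrate-only and uninhibited controls; Reagent: 400 µM OMFP.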
DNMT1 block = DNMT1 (human) enzyme inhibition; P26358; DNMT1 molecular beacon, Hinp1I cleavage, fluorescence; inhibition (reported as % activation of signal), % at 10 µM; 0.83% of 360,000 active; in the data active means inhibition above about 50%
SUMO1 PPI mod = alters human SUMO1 binding to SIM partners; P63165; SUMO1 binding to a labelled peptide, TR-FRET, 1 h; inhibition, % at 20 µM; 0.33% of 360,000 active; AID 602429; in the data active means inhibition above about 37%
Target sequence (P63165 whole entry, looked up): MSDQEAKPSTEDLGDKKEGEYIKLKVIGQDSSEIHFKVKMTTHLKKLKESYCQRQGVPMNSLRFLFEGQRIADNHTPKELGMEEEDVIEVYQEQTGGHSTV
DNMT1 inh conf = DNMT1 inhibition confirmation, single concentration; inhibition, % at 10 µM; 8% of 2,300 active; shares compounds with DNMT1 block; DNMT1 molecular beacon HinP1I cleavage, fluorescence;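 active means average inhibition of at least 30% in the single-concentration confirmation test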
DNMT1 interf = shows spectral interference in the DNMT1 beacon assay; DNMT1 molecular beacon spectral interference counterscreen, fluorescence 485/520; shares compounds with DNMT1 block; 1% of 2,300 active; activation (fluorescence interference), % at 10 µM;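 active means activation of at least 30% at 10 µM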;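 further: DNMT1 catalytic domain with a HinP1I cleavage step and a FAM/dabcyl DNA beacon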
* = called active by the depositor; x = no result shown.

SMILES	STEP inh	Scp-1 inhibitor	LMPTP inh	DNMT1 block	SUMO1 PPI mod	DNMT1 inh conf	DNMT1 interf
Cc1ccc(-c2cc(C(=O)Nc3ccc(S(=O)(=O)N4CC(C)OC(C)C4)cc3)[nH]n2)c(O)c1 (stereo not drawn)	7	-7	26	124*	7	4	0
CSCCC(NC(=O)COc1ccccc1)C(=O)N(C)Cc1c(F)cccc1Cl (stereo not drawn)	-3	x	-1	83*	0	3	4
CCN(CC)c1ccc2cc(C=O)c(=O)oc2c1	-46	19	5	71*	-37	39*	59*
COc1ccc(/C=N/n2c(C)nc3c([nH]c4ccccc43)c2=O)cc1CN1CCCC(C)(C)C1	10	-4	1	54*	-3	4	3
CCc1cc2c(=O)c(-c3cnn(-c4ccccc4)c3)c(C)oc2cc1OCC(=O)Nc1ccc(F)c(F)c1	-2	-8	2	11	-16	x	x
CC(=O)N1CC(C)Oc2ccc(S(=O)(=O)Nc3ccc(Cl)cn3)cc21 (stereo not drawn)	1	-6	0	1	4	x	x
O=C(CC[C@H]1O[C@@H](n2ccc(=O)[nH]c2=O)[C@H](O)[C@@H]1O)N1CCN(Cc2cccc3ccccc23)CC1	2	x	-1	85*	4	0	6
O=C1CC(N2CCN(c3ccccc3)CC2)C(=O)N1c1cccc(Cl)c1 (stereo not drawn)	-3	-10	-1	71*	5	1	77*
COc1ccc(-c2cc(-c3ccccc3)c(C#N)c(S(C)=O)n2)cc1 (stereo not drawn)	-1	-6	0	5	19	x	x
O=C(O)c1ccc(N=Nc2c(O)[nH]c3ccc(Br)cc23)cc1	-1	44	10	0	-5	x	x
CC(C)CCN(C(=O)c1ccc(Br)cc1)c1c(N)n(Cc2ccccc2)c(=O)[nH]c1=O	-3	-5	-1	47	5	x	x
O=C(O)c1ccc2nc(-c3ccco3)c(-c3ccco3)nc2c1	34	47	6	100*	40*	5	2
CC1CC(NC(=O)N(C)C)N(C)C(=O)N1 (stereo not drawn)	-5	0	-1	66*	0	4	7
Cc1ccc(NC(=O)COC(=O)Cc2c[nH]c3ccccc23)cc1F	0	-8	2	-6	5	x	x
CCN(CC)c1ccc(S(=O)(=O)N2CCOCC2)cc1NC(=O)CN1CCN(Cc2ccccc2)CC1	3	-9	-1	58*	3	0	4
O=C(NCc1cccs1)c1csc([C@@H]2O[C@H](CO)[C@H](O)[C@H](O)[C@H]2O)n1	-4	x	-3	5	-5	x	x
ClC(Cl)(Cl)c1nc(N/N=C/c2ccncc2)c2ccccc2n1	-2	-4	0	55*	-2	6	7
Cc1[nH]nc2c1C(c1cc(Br)cs1)C(C#N)=C(N)O2 (stereo not drawn)	-1	-2	-2	-1	-3	x	x
CC1CCN(C(=O)c2ncn(C)c2C(=O)N2CCC(C)CC2)CC1	0	42	-1	7	1	x	x
O=C(COc1ccc(Cl)cc1)Nc1ccc2oc(-c3ccncc3)nc2c1	5	6	10	1	-1	x	x
CC1(C)C[C@H](O)[C@]2(CO)[C@H](O)C[C@]3(C)C(=CCC4[C@@]5(C)CC[C@H](O)C(C)(C)C5CC[C@]43C)[C@@H]2C1 (stereo partly drawn)	0	-3	0	71*	3	2	-5
C/C(N)=C(/C#N)C(=O)CSc1nc2ccccc2n1CC(C)C	-1	1	1	3	1	x	x
Cc1cc(C(=O)NNC(=O)/C=C/c2ccco2)c(C)o1	0	66*	0	88*	14	26	5
COc1ccc(NC(=O)c2cc3c(=O)n(C)c4ccccc4c3s2)cc1OC	-4	-3	1	75*	4	2	-2
O=C(COC(=O)CCSc1ccccc1Cl)NCc1ccco1	-2	12	-1	0	-1	x	x
SMILES	STEP inh	Scp-1 inhibitor	LMPTP inh	DNMT1 block	SUMO1 PPI mod	DNMT1 inh conf	DNMT1 interf
CCCCn1c(SCC(=O)NC2CC2)nc2cc(C(=O)OC)ccc2c1=O	-3	x	-2	-1	7	x	x
COc1cc2c(C#N)c(N3CCN(C)CC3)nc(N)c2c(N)n1	-4	x	3	-20	8	x	x
CC(C)c1ccc(CNn2cnnc2)cc1	0	-20	0	0	-2	x	x
Cc1ccc(NC(=O)NCCCN2CCCC2=O)cc1	0	0	-2	0	-3	x	x
CCOc1ccc(NC(=O)CN(C)C(=O)c2ccc3c(c2)S(=O)(=O)N=C2CCCCCN23)cc1OCC	1	-10	-7	-3	-5	x	x
CC(=O)c1sc2nc(-c3ccco3)ccc2c1N	15	79*	20	67*	29	5	7
COc1ccc(NS(=O)(=O)c2cccc(C(=O)N/N=C/c3ccc4c(c3)OCCO4)c2)cc1	-3	-4	-1	60*	4	4	1
CCOc1ccc(S(=O)(=O)N(CC(=O)N/N=C/c2ccc(-c3ccc([N+](=O)[O-])cc3)o2)c2ccccc2)cc1	6	49	19	100*	1	11	-5
CSCCC(NC(=O)COc1ccccc1)C(=O)N(C)CC(=O)Nc1ccc(Cl)cc1 (stereo not drawn)	-2	-5	-1	0	-1	x	x
COc1ccc(S(=O)(=O)N2CCC(C(=O)N[C@@H](C)C(=O)NCc3ccco3)CC2)cc1	2	x	-1	2	13	x	x
CN(C)C(CNC(=O)C1CCN(S(=O)(=O)c2ccccc2)CC1)c1ccccc1 (stereo not drawn)	20	12	2	88*	2	5	7
CC(=O)c1ccc(OC2(C)CCN(Cc3cc4ccccc4[nH]3)C2)cc1 (stereo not drawn)	1	x	26	91*	4	2	4
CCN1C(=O)[C@H]2[C@@H](c3ccc(-c4cccc(Cl)c4)c(OC)c3)N[C@@](Cc3ccccc3)(C(=O)OC)[C@H]2C1=O	1	-6	4	112*	-10	0	6
COc1ccc(C(=O)CSc2nnc(-c3ccco3)n2C)cc1	2	0	-1	-2	1	x	x
Cc1cc(C)c2c(N)c3ccccc3nc2n1	1	-7	10	67*	-25	26	4
CCCCCCCC(=O)Nc1ccc(C(=O)N/N=C/c2cccc([N+](=O)[O-])c2)cc1	24	96*	0	78*	0	5	2
O=C1C2C3C=CC(CC3)C2C(=O)N1c1nccs1 (stereo not drawn)	4	7	0	61*	2	-2	1
COc1ccc(CCNC(=O)c2cnn3ccccc23)c(OC)c1OC	1	-3	-1	0	4	x	x

Screening data deposited in PubChem BioAssay by Sanford-Burnham Center for Chemical Genomics.
